In the experiment the target is Thymidine phosphorylase (Escherichia coli K-12, UniProt P07650). Nature of the experiment: Inhibition of Escherichia coli Thymidine phosphorylase by spectrophotometry. In short, it runs like this: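 E. coli TP (0.22 units) added to start a 1 ml reaction containing […] and inhibitor in 0.1 M potassium phosphate, pH 7.4. Loss of thymidine absorbance followed at 265 nm, 25 °C, in a thermostatted cuvette. IC50 obtained from inhibition curves by enzyme kinetics analysis.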
Sequence of Thymidine phosphorylase (P07650 whole entry): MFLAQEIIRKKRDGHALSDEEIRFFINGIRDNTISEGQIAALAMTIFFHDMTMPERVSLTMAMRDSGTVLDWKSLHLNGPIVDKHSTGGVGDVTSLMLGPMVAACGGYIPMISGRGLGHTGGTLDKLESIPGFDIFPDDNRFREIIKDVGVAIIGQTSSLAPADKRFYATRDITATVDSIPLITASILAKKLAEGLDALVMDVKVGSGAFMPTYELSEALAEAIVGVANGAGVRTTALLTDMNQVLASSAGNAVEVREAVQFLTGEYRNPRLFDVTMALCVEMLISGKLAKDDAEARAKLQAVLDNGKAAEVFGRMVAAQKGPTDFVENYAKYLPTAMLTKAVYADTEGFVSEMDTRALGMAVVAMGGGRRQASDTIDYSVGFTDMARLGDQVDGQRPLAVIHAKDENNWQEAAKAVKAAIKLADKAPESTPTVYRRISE

Structures can show the parent of a compound that is named as a salt.

Broadly, the IC50 is the midpoint of a concentration-inhibition curve. For `O=C1NC(=O)N(Cc2ccccc2)C1=O`, the IC50 (read-out: IC50) worked out at 115 µM. The same measure, in the same setting: the value for `Cc1ccccc1CN1C(=O)NC(=O)C1=O` was 128 µM. Still for that read-out and setting: the value for `O=C1NC(=O)N(Cc2cccc(Cl)c2)C1=O` was 117 µM; that for `O=C1NC(=O)N(CCc2ccccc2)C1=O` was 103 µM; that for `CCOC(=O)CN1C(=O)C(=O)N(Cc2ccccc2)C1=O` was 342 µM. Take `CCOC(=O)CN1C(=O)C(=O)N(Cc2ccccc2C)C1=O`: where the note is “read-out: IC50”, the IC50 was found to be 303 µM. Same read-out and setting: next, `CCOC(=O)CN1C(=O)C(=O)N(Cc2cccc(Cl)c2)C1=O`: 292 µM. On the same count and under the same terms, next, `CCOC(=O)CN1C(=O)C(=O)N(CCc2ccccc2)C1=O`: 357 µM; `NC(=O)CCN1C(=O)C(=O)N(Cc2ccccc2)C1=O`: 106 µM; `Cc1ccccc1CN1C(=O)C(=O)N(CCC(N)=O)C1=O`: 88 µM. For `NC(=O)CCN1C(=O)C(=O)N(Cc2cccc(Cl)c2)C1=O`, the IC50 (read-out: IC50) was 66 µM.

`NC(=O)CCN1C(=O)C(=O)N(CCc2ccccc2)C1=O`: the 50% inhibitory concentration (IC50) (read-out: IC50) was 40 µM.

For the molecule `O=C(O)CN1C(=O)C(=O)N(Cc2ccccc2)C1=O`, under “read-out: IC50”, the concentration for half-maximal inhibition (IC50) was determined as 264 µM. With `Cc1ccccc1CN1C(=O)C(=O)N(CC(=O)O)C1=O`, the IC50 (read-out: IC50) worked out at 236 µM. Same read-out and setting: next, `O=C(O)CN1C(=O)C(=O)N(CCc2ccccc2)C1=O`: 85 µM.

Consider `O=C(O)CN1C(=O)C(=O)N(Cc2cccc(Cl)c2)C1=O`, for which the IC50 result is listed as “Active”.

Turning to `N=C1CCCN1Cc1[nH]c(=O)[nH]c(=O)c1Cl` [TIPIRACIL HYDROCHLORIDE], the IC50 (read-out: IC50) stood at 0.036 µM.
